Screens deposited in PubChem by SRMLSC.
The entries come from a sample that favours hits as a whole.
bCat KO growth = beta-catenin-lacking colon tumor cell growth suppression; HCT116 beta-catenin knockout viability, CellTiter-Glo, 60 h; stronger effect = lower value; viability, % at 10 µM; actives 1.5% (n = 140,000); AID 818;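 active means viability at or under a set limit, the compound median less 4 SD, cut at about 6% in these data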;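 further: 0% = Hyamine 1622 control at 20 µM and 100% = untreated cell control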
HUVEC prolif 384 = inhibitors of human endothelial cell proliferation. HUVEC proliferation, CellTiter-Glo luminescence, 72 h; stronger effect = lower value. viability, % at 10 µM (by protocol). actives 1.1% (n = 86,000). AID 648;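 active means viability at or below 30%; inactive means viability above 30%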;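 further: 100% = median luminescence of DMSO-only cell control wells on each plate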
Fibroblast inh = blocks proliferation of human lung fibroblasts. actives 1.1% (n = 85,000). LL 47 human lung fibroblast viability, ATP luminescence; stronger effect = lower value. AID 719. viability, % at 10 µM;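 active means viability at or below 50% in the single dose screen; inactive means viability above 50%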;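 further: compound exposure lasted 72 h before the ATP readout; 100% = median luminescence of untreated cell-only wells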
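material = human LL 47 lung fibroblast cells | dosing = compounds added from tenfold dosing solution, 0.1% DMSO final | timing = overnight cell rest, 72 h compound treatment at 37 °C | measured by = CellTiter-Glo luminescence measuring cellular ATP | evaluation = % viability versus median cells-only luminescence | control set = cell-only wells, no compound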
PTEN del growth = suppresses growth of cells with PTEN deletion; HCT116 PTEN-null viability, CellTiter-Glo, 60 h; stronger effect = lower value; viability, % at 10 µM; actives 1.2% (n = 140,000);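 active means viability at or below a set limit, 4 SD under the median of all tested compounds, cut at about 3.7% in these data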;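 further: PTEN knockout HCT116 line with beta catenin targeted HCT116 as companion control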
H69AR inhibit = blocks growth of human H69AR lung tumor cells; H69AR lung tumor viability, ATP luminescence, 72 h; stronger effect = lower value; viability, % at 10 µM; actives 6% (n = 85,000); AID 598;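 active means viability at or below 40%; inactive means viability above 40%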;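 further: multidrug resistant small cell line overexpressing MRP-1 efflux transporter; 100% = mean luminescence of untreated control wells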
Numbers without * were called inactive; x = no result given.

SMILES | bCat KO growth | HUVEC prolif 384 | Fibroblast inh | PTEN del growth | H69AR inhibit
CC(C)n1c(=O)c(C=Nc2ccc(F)cc2)c(O)n(Cc2ccco2)c1=O | 86 | x | x | 82 | x
CCCCn1c(=O)c(C(=O)NCc2ccncc2)c(O)c2ccccc21 | 83 | 123 | 100 | 82 | 75
O=P(NCc1ccccc1)(Oc1ccccc1)Oc1ccccc1 | 71 | x | x | 80 | x
CC(C)OCCCNC(=O)c1c(N)n(Cc2cccs2)c2nc3ccccc3nc12 | 32 | 35 | 81 | 14 | 98
CCCCCCn1c(=O)c(C(=O)Nc2ccncc2)c(O)c2ccccc21 | x | 63 | 55 | x | 12*
O=C(O)[C@H]1C[C@@H]1[C@H](NP(=O)(c1ccccc1)c1ccccc1)c1ccccc1 | 103 | x | x | 98 | x
FC(F)(F)c1ccc2c(c1)ncn2C1CCN(Cc2nnnn2C2CCCCC2)CC1 | 76 | 85 | 96 | 70 | 37*
CCCC12CN3CC(CCC)(CN(C1)C3c1ccccn1)C2=O (configuration not stated) | 88 | 109 | 110 | 88 | 70
COc1ccccc1N1CCN(Cc2ccc(Br)s2)CC1 | 81 | 120 | 95 | 81 | 94
COc1ccc(CCNC(=O)c2c(N)n(CCN3CCOCC3)c3nc4ccccc4nc23)cc1OC | 33 | 59 | 92 | 21 | 12*
Clc1ccc(CSC(Cn2ccnc2)c2ccc(Cl)cc2Cl)cc1 (configuration not stated) | 16 | 66 | 85 | 12 | 9.2*
CCOC(=O)c1c(C)n(Cc2ccccc2)c2ccc(OCC(O)Cn3nc(C)cc3C)cc12 (configuration not stated) | 73 | 61 | 100 | 66 | 12*
Nc1c(C(=O)OCC2CCCO2)c2nc3ccccc3nc2n1Cc1cccs1 (configuration not stated) | 68 | 60 | 97 | 63 | 39*
CCCNC(=O)c1c(N)n(Cc2ccc3c(c2)OCO3)c2nc3ccccc3nc12 | 80 | x | x | 72 | x
C/C(=N\Nc1ccccc1)c1c(O)n(C)c(=O)n(C)c1=O | 108 | x | x | 104 | x
CC(C)OC(=O)c1c(N)n(CC2CCCO2)c2nc3ccccc3nc12 (configuration not stated) | 93 | 87 | x | 89 | 34*
CC(C)c1oc(=O)cc2c1[C@@H](O)[C@H]1OC(=O)[C@@]3(C)C[C@@H](O)[C@@H](O)[C@@]2(C)C13 (some centres not stated) | 6 | x | x | 5 | x
NS(=O)(=O)c1ccc(N=Cc2c(O)n(C3CCCCC3)c(=O)n(C3CCCCC3)c2=O)cc1 | 17 | 1.8* | 39* | x | 0.9*
COc1cccc(CCNCc2ccc(SC)cc2)c1 | 96 | x | x | 86 | x
CN(C)C=C1C(=O)N(C2CCCCC2)C(=O)N(C2CCCCC2)C1=O | 88 | 67 | 95 | 91 | 31*
CCN(CC)CCCN=Cc1c(O)n(CCc2ccc(OC)c(OC)c2)c(=O)[nH]c1=O | 105 | 89 | 97 | 109 | 96
CN1CCC(O)(c2ccccc2)C(C(=O)c2ccccc2)C1 (configuration not stated) | 5.3* | 90 | 85 | 23 | 83
CCCCn1c(=O)c(C(=O)Nc2cnccn2)c(O)c2ccccc21 | 54 | 73 | 48* | 46 | 14*
CC(C)CCn1c(N)c(C(=O)OCC2CCCO2)c2nc3ccccc3nc21 (configuration not stated) | 34 | 60 | 91 | 30 | 20*
COc1cccc(-n2c(CN3CCN(C)CC3)nc3ccc([N+](=O)[O-])cc3c2=O)c1 | 71 | x | x | 68 | x
SMILES | bCat KO growth | HUVEC prolif 384 | Fibroblast inh | PTEN del growth | H69AR inhibit
Cc1ccc(C(=O)NC(O)C(Cl)(Cl)Cl)cc1 (configuration not stated) | 86 | x | x | 97 | x
O=C(c1cccs1)c1cn(Cc2ccccc2Cl)c2ccccc12 | 78 | 93 | 92 | 75 | 34*
CN(C)C(=O)On1c(-c2ccccc2)nc2ccc(Cl)cc21 | 89 | 98 | 90 | 82 | 38*
FC(F)(F)c1cccc(-n2nnnc2C2(N3CCOCC3)CCCCC2)c1 | 55 | x | x | 59 | x
CCOC(=O)N1CCN(C(C)C(=O)c2c[nH]c3ccccc23)CC1 (configuration not stated) | 92 | 96 | 104 | 90 | 98
CCCCn1c(=O)c(C(=O)Nc2nc3ccccc3[nH]2)c(O)c2ccccc21 | x | 100 | 85 | x | 8.5*
N#Cc1ccccc1Cn1cc(C(=O)c2cccs2)c2ccccc21 | 87 | 89 | 88 | 78 | 90
CC/C(=N\N1CCCCCC1)c1c(O)n(-c2ccc(C)cc2)c(=O)[nH]c1=O | 87 | x | x | 70 | x
COc1ccc(S(=O)(=O)NC(CC(=O)N2CCC3(CC2)OCCO3)C(C)C)cc1 (configuration not stated) | 104 | 96 | 103 | 98 | 105
CC(C)OCCCNC(=O)c1c(N)n(CC2CCCO2)c2nc3ccccc3nc12 (configuration not stated) | 46 | 74 | 96 | 39 | 62
CCCCCCn1c(O)c(C=NC2CCCCC2N)c(=O)[nH]c1=O (configuration not stated) | 86 | 5.0* | 81 | 95 | 29*
NC(=O)c1cn(C2OC(CO)C(O)C2O)c2ncnc(N)c12 (configuration not stated) | 2.7* | x | x | 3.0* | x
CCN1/C(=C\C=C\C2=[N+](CC)c3ccccc3C2(C)C)C(C)(C)c2ccccc21 | 1.1* | 22* | 8.7* | 1.1* | 0.2*
Cc1ccccc1Cc1c(C)nc2nc(SCC(=O)N3CCC4(CC3)OCCO4)nn2c1C | 90 | x | x | 87 | x
Clc1ccc(C(c2ccccc2)c2ncc[nH]2)cc1 (configuration not stated) | 84 | x | x | 84 | x
COc1cc(/C=C/[N+](=O)[O-])ccc1O | 4.0* | x | x | 3.3* | x
c1ccc(Cn2ccnc2)cc1 | 93 | 94 | 101 | 93 | 92
CCN(CC)c1ccc(N=Cc2c(O)n(CCc3ccc(OC)c(OC)c3)c(=O)[nH]c2=O)cc1 | 2.7* | x | x | 15 | x
C/C(=N\N1CCCCC1c1cccnc1)c1c(O)n(C2CCCCC2)c(=S)[nH]c1=O (configuration not stated) | 56 | x | x | 47 | x
O=C1/C(=C\c2cc3c(cc2Br)OCO3)N2CCC1CC2 | 84 | x | x | 95 | x
CC1(C)N=C(c2ccccc2)[C@@H]2C(c3ccc([N+](=O)[O-])cc3)N21 (some centres not stated) | 87 | x | x | 87 | x
CC(=O)OC(C)(C)/C=C/C(=O)[C@](C)(O)[C@H]1[C@H](O)C[C@@]2(C)[C@@H]3CC=C4[C@H](C[C@H](O)C(=O)C4(C)C)[C@]3(C)C(=O)C[C@]12C | 2.4* | x | x | 1.9* | x
CCOC(=O)C(C)(CC)NC(=O)CSP(=S)(OCC)OCC (configuration not stated) | 97 | 104 | 109 | 93 | 94
Cc1cccn2c(=O)c3c(nc12)N1CCC(Cc2ccccc2)CC1C1(C3)C(=O)N(C)C(=O)N(C)C1=O (configuration not stated) | 68 | 74 | 103 | 70 | 29*
Clc1ccc(COC(Cn2ccnc2)c2ccc(Cl)cc2Cl)c(Cl)c1 (configuration not stated) | 35 | 41 | 82 | 40 | 2.3*
Nc1c(C(=O)NCc2ccco2)c2nc3ccccc3nc2n1CCN1CCOCC1 | 52 | 70 | 94 | 34 | 39*
CNC(=O)OCCc1n(C)cc[n+]1C | 92 | x | x | 97 | x
NC(=O)c1c(NC(=O)c2ccc(S(=O)(=O)N(CCCl)CCCl)cc2)sc2c1CCCCC2 | 38 | x | x | 10 | x
CN1C(=O)C(=Cc2ccccc2OCc2ccccc2Cl)C(=O)N(C)C1=O | 43 | x | x | 48 | x
COc1cc(/C=C(/C)[N+](=O)[O-])ccc1OCc1ccccc1Cl | 1.6* | x | x | 1.2* | x
